Results taken from ChEMBL document CHEMBL1138799, “4-benzyl- and 4-benzoyl-3-dimethylaminopyridin-2(1H)-ones, a new family of potent anti-HIV agents: optimization and in vitro evaluation against clinically important HIV mutant strains” (J Med Chem, 2004).

How the values were obtained:
[1] = test system: Human immunodeficiency virus 1; assay: Inhibitory activity against HIV-1 mutant strain 181C; format: functional, organism-based
Summary of the method: (§1)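 Mutant HIV-1 made by recombining mutant PR-RT sequence into a PR-RT-deleted HXB2 proviral clone. Serial compound concentrations plated, then virus (200 CCID50/well) and MT4 cells (30 000 cells/well; RPMI 1640, 10% FCS) added; 5 days at 37 °C, 5% CO2; viability read by MTT. EC50 = concentration giving 50% infection versus drug-free control; mock-infected cultures run in parallel for toxicity.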

[2] = test system: Human immunodeficiency virus 1; assay: Inhibitory activity against wild type HIV-1 LAI cell line; format: functional, organism-based; conditions: Human immunodeficiency virus 1, LAI
Summary of the method: (§2)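 MT4 human T-lymphoblastoid cells were grown in RPMI 1640 with 10% fetal calf serum and antibiotics at 37 °C and 5% CO2. A compound concentration series was combined with HIV-1 LAI at 200 CCID50/well and 30 000 cells/well. Mock-infected cultures with the same concentrations were run in parallel to measure cytotoxicity. After 5 days, cell viability was read by MTT colorimetry. EC50 is the concentration giving 50% infection versus the drug-free control.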

[3] = test system: Human immunodeficiency virus 1; assay: Selectivity index of cytotoxic activity (CC50) to inhibitory activity (IC50) relative to LAI cell line; format: functional; summary of the method: as §2
[4] = test system: Human immunodeficiency virus 1; assay: Inhibitory activity against HIV-1 mutant strain 103N; format: functional, organism-based; summary of the method: as §1
[5] = test system: Human immunodeficiency virus 1; assay: Inhibitory activity against HIV-1 mutant strain 188L; format: functional, organism-based; summary of the method: as §1

| SMILES | IC50 [1] [nM] | IC50 [2] [nM] | Selectivity index [3] | IC50 [4] [nM] | IC50 [5] [nM] |
| --- | --- | --- | --- | --- | --- |
| CCc1c(C)nc(O)c(N(C)C)c1Cc1ccnc2ccccc12 | 63000 | 5010 | 20 | 79400 |  |
| CCc1c(C)nc(O)c(N(C)C)c1C(=O)c1cccc(N2CCCC2=O)c1 |  | 40 | 2510 |  |  |
| CCc1c(C)nc(O)c(N(C)C)c1C(=O)c1cccc(C=O)c1 | 1250 | 8 | 2510 | 120 | 10000 |
| CCc1c(C)nc(O)c(N(C)C)c1Cc1nccs1 | 500 | 60 | 1580 | 1990 |  |
| CCc1c(C)nc(O)c(N(C)C)c1C(=O)c1cc(F)cc(C(F)(F)F)c1 |  | 3 | 31600 |  |  |
| CCc1c(C)nc(O)c(N(C)C)c1Cc1ccc(N(C)C)cc1 | 10000 | 1250 | 8 | 10000 |  |
| CCOC(=O)/C=C/C=C/c1cccc(C(=O)c2c(CC)c(C)nc(O)c2N(C)C)c1 | 200 | 5 | 398 | 40 | 630 |
| CCc1c(C)nc(O)c(N(C)C)c1C(=O)c1cccc(/C=C(\C)C#N)c1 |  | 1 | 6310 |  | 630 |
| CCc1c(C)nc(O)c(N(C)C)c1Cc1cccc(C)c1C | 2510 | 100 | 200 | 2510 |  |
| CCc1c(C)nc(O)c(N(C)C)c1Cc1ccc(OC)c(C)c1 |  | 390 | 251 |  |  |
| CCc1c(C)nc(O)c(N(C)C)c1C(=O)c1cccc(/C=C\c2cccnc2)c1 |  | 70 | 631 |  |  |
| CCc1c(C)nc(O)c(N(C)C)c1C(=O)c1cccc(NS(C)(=O)=O)c1 |  | 1000 | 100 |  |  |
| CCc1c(C)nc(O)c(N(C)C)c1C(=O)c1cccc([N+](=O)[O-])c1 | 200 | 2 | 39600 | 20 | 3160 |
| CCc1c(C)nc(O)c(N(C)C)c1C(=O)c1cccc(-n2cccc2)c1 |  | 70 | 631 |  |  |
| CCc1c(C)nc(O)c(N(C)C)c1Cc1ccc(-c2ccccc2)cc1 | 10000 | 3980 | 3 | 10000 |  |
| C=Cc1cccc(C(=O)c2c(CC)c(C)nc(O)c2N(C)C)c1 | 630 | 2 | 12600 | 30 | 790 |
| CCc1c(C)nc(O)c(N(C)C)c1Cc1cccc(C(F)(F)F)c1 | 30 | 10 | 10000 | 390 | 5010 |
| CCc1c(C)nc(O)c(N(C)C)c1C(=O)c1cccc(/C=C/c2cnccn2)c1 | 70 | 20 | 3960 | 50 | 200 |
| CCc1c(C)nc(O)c(N(C)C)c1C(=O)c1cccc(CC(C)C#N)c1 (stereo not drawn) | 500 | 8 | 12600 | 50 | 1990 |
| CCc1c(C)nc(O)c(N(C)C)c1C(=O)c1cccc(-c2ccccc2)c1 |  | 390 | 251 |  |  |
| CCc1c(C)nc(O)c(N(C)C)c1Cc1ccccc1Cl | 200 | 6 | 15900 | 390 | 790 |
| CCc1c(C)nc(O)c(N(C)C)c1C(=O)c1cccc(/C=C\Cc2ccccc2)c1 |  | 1580 | 32 |  |  |
| CCc1c(C)nc(O)c(N(C)C)c1C(=O)c1cccc(/C=C/c2nccs2)c1 |  | 30 | 3160 |  |  |

| SMILES | IC50 [1] [nM] | IC50 [2] [nM] | Selectivity index [3] | IC50 [4] [nM] | IC50 [5] [nM] |
| --- | --- | --- | --- | --- | --- |
| CCc1c(C)nc(O)c(N(C)C)c1C(=O)c1cccc(CN)c1 |  | 390 | 251 |  |  |
| CC/C=C/c1cccc(C(=O)c2c(CC)c(C)nc(O)c2N(C)C)c1 |  | 50 | 1260 |  |  |
| CCc1c(C)nc(O)c(N(C)C)c1C(=O)c1cccc(/C=C/c2cccs2)c1 |  | 70 | 1260 |  |  |
| CCc1c(C)nc(O)c(N(C)C)c1C(=O)c1cccc(/C=C/c2cccn2C)c1 |  | 310 | 158 |  |  |
| CCc1c(C)nc(O)c(N(C)C)c1Cc1ccc(C)cc1C | 100000 | 10000 | 10 | 100000 |  |
| CCc1c(C)nc(O)c(N(C)C)c1C(=O)c1cccc(/C=C(\C#N)c2ccccc2)c1 |  | 1000 | 16 |  |  |
| CCc1c(C)nc(O)c(N(C)C)c1C(=O)c1ccc(C#N)cc1 |  | 3160 | 32 |  |  |
| CCc1c(C)nc(O)c(N(C)C)c1Cc1ccc(C(F)(F)F)cc1 | 10000 | 1580 | 6 | 10000 |  |
| CCc1c(C)nc(O)c(N(C)C)c1C(=O)c1cccc(/C=C/c2ccccc2)c1 |  | 250 | 398 |  |  |
| CCc1c(C)nc(O)c(N(C)C)c1Cc1ccc(C)c(C)c1 | 400 | 40 | 2510 | 1000 |  |
| CCc1c(C)nc(O)c(N(C)C)c1Cc1ccc(Br)cc1 |  | 1580 | 63 |  |  |
| CCc1c(C)nc(O)c(N(C)C)c1C(=O)c1cccc(-c2ccco2)c1 |  | 60 | 158 |  |  |
| CCc1c(C)nc(O)c(N(C)C)c1C(=O)c1cccc(N(CC)CC)c1 |  | 1990 | 50 |  |  |
| CCc1c(C)nc(O)c(N(C)C)c1Cc1c(C)cc(C)cc1C | 10000 | 10000 | 1 | 10000 |  |
| CCc1c(C)nc(O)c(N(C)C)c1C(=O)c1cccc(/C=C\c2cnccn2)c1 |  | 190 | 501 |  |  |
| CCc1c(C)nc(O)c(N(C)C)c1C(=O)c1cccc(/C=C(\C#N)c2cccs2)c1 |  | 190 | 126 |  |  |
| CCc1c(C)nc(O)c(N(C)C)c1C(=O)c1cccc(/C=C\c2ccccn2)c1 |  | 1580 | 63 |  |  |
| CCc1c(C)nc(O)c(N(C)C)c1C(=O)c1cccc(/C=C/c2ccco2)c1 |  | 20 | 5010 |  |  |
| CCc1c(C)nc(O)c(N(C)C)c1C(=O)c1cccc(/C=C/c2ccoc2)c1 |  | 70 | 631 |  |  |
| CCc1c(C)nc(O)c(N(C)C)c1C(=O)c1cccc(/C=C\c2ccncc2)c1 |  | 60 | 794 |  |  |
| CCc1c(C)nc(O)c(N(C)C)c1C(=O)c1cccc(-c2nccs2)c1 |  | 250 | 40 |  |  |
| CCc1c(C)nc(O)c(N(C)C)c1C(=O)c1cccc(N(C)C)c1 |  | 390 | 251 |  |  |
| CCOc1cccc(Cc2c(CC)c(C)nc(O)c2N(C)C)c1 |  | 10 | 794 |  |  |

| SMILES | IC50 [1] [nM] | IC50 [2] [nM] | Selectivity index [3] | IC50 [4] [nM] | IC50 [5] [nM] |
| --- | --- | --- | --- | --- | --- |
| CCc1c(C)nc(O)c(N(C)C)c1Cc1nccn1C |  | 100000 | 1 |  | 100000 |
| CCc1c(C)nc(O)c(N(C)C)c1C(=O)c1cccc(/C=C\c2ccco2)c1 |  | 60 | 794 |  |  |
| CCc1c(C)nc(O)c(N(C)C)c1C(=O)c1cccc(/C=C/c2ccsc2)c1 |  | 100 | 1000 |  |  |
| CCc1c(C)nc(O)c(N(C)C)c1C(=O)c1cccc(C(C)O)c1 (stereo not drawn) |  | 50 | 2000 |  |  |
| CCc1c(C)nc(O)c(N(C)C)c1C(=O)c1cccc(/C=C/c2ccccn2)c1 |  | 70 | 1260 |  |  |
| CCc1c(C)nc(O)c(N(C)C)c1C(=O)c1cccc(C#Cc2ccccc2)c1 |  | 150 | 631 |  |  |
| CCc1c(C)nc(O)c(N(C)C)c1C(=O)c1cccc(NC(C)=O)c1 |  | 120 | 794 |  |  |
| CCNC(=O)Nc1cccc(C(=O)c2c(CC)c(C)nc(O)c2N(C)C)c1 |  | 1990 | 50 |  |  |
| CCc1c(C)nc(O)c(N(C)C)c1C(=O)c1cccc(/C=C(\C#N)c2cccnc2)c1 |  | 60 | 200 |  |  |
| CCc1c(C)nc(O)c(N(C)C)c1C(=O)c1c(F)cccc1F |  | 50 | 2000 |  |  |
| CCc1c(C)nc(O)c(N(C)C)c1C(=O)c1cccc(C=C(C#N)C#N)c1 |  | 10 | 3980 |  |  |
| CCOC(=O)/C(C#N)=C\c1cccc(C(=O)c2c(CC)c(C)nc(O)c2N(C)C)c1 |  | 150 | 631 |  |  |
| CCc1c(C)nc(O)c(N(C)C)c1Cc1ccc(Cl)cc1 | 6310 | 190 | 50 |  |  |
| CCc1c(C)nc(O)c(N(C)C)c1Cc1ccc(C)cc1 | 10000 | 310 | 316 | 12600 |  |
| CCc1c(C)nc(O)c(N(C)C)c1C(=O)c1cccc(COc2ccccc2)c1 |  | 30 | 2510 |  |  |
| CCc1c(C)nc(O)c(N(C)C)c1C(=O)c1cccc(/C=C\c2ccccc2)c1 |  | 1250 | 79 |  |  |
| CCc1c(C)nc(O)c(N(C)C)c1Cc1cc(C)ccc1C |  | 150 | 631 | 1990 |  |
| CCc1c(C)nc(O)c(N(C)C)c1C(=O)c1cccc(/C=C/c2ccncc2)c1 |  | 10 | 10000 |  |  |
| CCc1c(C)nc(O)c(N(C)C)c1C(=O)c1cccc(/C=C\c2nccs2)c1 |  | 150 | 501 |  |  |
| CCc1c(C)nc(O)c(N(C)C)c1C(=O)c1cccc(C)c1 |  | 2 | 39800 |  | 1990 |
| CCc1c(C)nc(O)c(N(C)C)c1C(=O)c1cccc(CNC(C)=O)c1 |  | 390 | 251 |  |  |
